{"source": "ChEMBL document CHEMBL3861955", "about": "“Pepluane and Paraliane Diterpenoids from Euphorbia peplus with Potential Anti-inflammatory Activity” (J Nat Prod, 2016)", "key": {"Mus musculus": {"organism": "Mus musculus", "assay": "Cytotoxicity against mouse RAW264.7 cells assessed as decrease in cell viability by MTT assay", "format": "toxicity, cell-based", "how_it_was_run": "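Viability measured by MTT, run alongside the LPS/NO assay in the same RAW264.7 cultures: 2 × 10^5 cells/well in RPMI-1640, 24 h preincubation, compound serial dilutions up to 100 μM, then LPS (1 μg/mL) for 18 h. Absorbance read at 595 nm.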"}, "[1]": {"assay": "Antiinflammatory activity in mouse RAW264.7 cells assessed as inhibition of LPS-induced nitric oxide production after 18 hrs by Griess assay", "format": "functional, cell-based", "details": "RAW264.7, 18 h", "how_it_was_run": "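RAW264.7 cells seeded at 2 × 10^5 cells/well in RPMI-1640 and preincubated 24 h. Compounds added as serial dilutions from a top concentration of 100 μM, then LPS (1 μg/mL) stimulation for 18 h. Supernatant nitrite measured with Griess reagent after 5 min incubation, absorbance at 550 nm; proteasome inhibitor MG-132 used as positive control.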"}}, "note": "Residues, ends and D or L forms follow the SMILES beside them. *: point of attachment. Cbz = O=C(OCc1ccccc1)*", "data": [{"smiles": "CC(=O)O[C@@H]1[C@H]2[C@@H](OC(=O)c3ccccc3)[C@@H](C)C[C@]2(O)[C@H](OC(C)=O)[C@@]2(C)[C@@H]3CC(C)(C)C(=O)[C@]3(OC(C)=O)C[C@@]12C", "values": [{"measurement": "Activity", "setting": "Mus musculus", "value": "Non-Toxic"}, {"measurement": "IC50", "setting": "[1]", "value": 29.9, "unit": "µM"}]}, {"smiles": "CC(=O)O[C@@H]1[C@H]2[C@@H](OC(=O)c3ccccc3)[C@@H](C)C[C@]2(O)[C@H](OC(C)=O)[C@@]2(C)[C@@H]3C[C@@](C)(O)C[C@H](O)[C@]3(OC(C)=O)C[C@@]12C", "values": [{"measurement": "Activity", "setting": "Mus musculus", "value": "Non-Toxic"}, {"measurement": "IC50", "setting": "[1]", "value": "> 50", "unit": "µM"}]}, {"smiles": "CC(=O)O[C@@H]1[C@H]2[C@@H](OC(=O)c3ccccc3)[C@@H](C)C[C@]2(O)[C@H](OC(C)=O)[C@@]2(C)[C@@H]3CC(C)(C)C(=O)[C@@H]3C[C@@]12C", "values": [{"measurement": "Activity", "setting": "Mus musculus", "value": "Non-Toxic"}, {"measurement": "IC50", "setting": "[1]", "value": 33.7, "unit": "µM"}]}, {"smiles": "CC(=O)O[C@H]1C[C@](C)(O)C[C@@H]2[C@@]1(OC(C)=O)C[C@@]1(C)[C@H](OC(C)=O)[C@H]3[C@@H](O)[C@@H](C)C[C@]3(O)[C@H](OC(C)=O)[C@@]21C", "values": [{"measurement": "Activity", "setting": "Mus musculus", "value": "Non-Toxic"}, {"measurement": "IC50", "setting": "[1]", "value": "> 50", "unit": "µM"}]}, {"smiles": "CC(=O)O[C@@H]1[C@H]2[C@@H](OC(=O)c3ccccc3)[C@@H](C)C[C@]2(O)[C@H](OC(C)=O)[C@@]2(C)[C@@H]3C[C@@](C)(OC(C)=O)CC(=O)[C@]3(OC(C)=O)C[C@@]12C", "values": [{"measurement": "Activity", "setting": "Mus musculus", "value": "Non-Toxic"}, {"measurement": "IC50", "setting": "[1]", "value": 47.5, "unit": "µM"}]}, {"smiles": "CC(=O)O[C@H]1C[C@](C)(O)C[C@@H]2[C@@]1(O)C[C@@]1(C)[C@H](OC(C)=O)[C@H]3[C@@H](OC(=O)c4ccccc4)[C@@H](C)C[C@]3(O)[C@H](OC(C)=O)[C@@]21C", "values": [{"measurement": "Activity", "setting": "Mus musculus", "value": "Non-Toxic"}, {"measurement": "IC50", "setting": "[1]", "value": "> 50", "unit": "µM"}]}, {"smiles": "CC(=O)OC[C@@]12C[C@@]3(OC(C)=O)C(=O)C(C)(C)C[C@H]3[C@]1(C)[C@@H](OC(C)=O)[C@@]1(O)C[C@H](C)[C@H](OC(=O)c3ccccc3)[C@@H]1[C@H]2OC(C)=O", "values": [{"measurement": "Activity", "setting": "Mus musculus", "value": "Non-Toxic"}, {"measurement": "IC50", "setting": "[1]", "value": "> 50", "unit": "µM"}]}, {"smiles": "CC(=O)O[C@@H]1[C@H]2[C@@H](OC(=O)c3ccccc3)[C@@H](C)C[C@]2(O)[C@H](OC(C)=O)[C@@]2(C)[C@@H]3C[C@@](C)(OC(C)=O)C[C@H](O)[C@]3(OC(C)=O)C[C@@]12C", "values": [{"measurement": "Activity", "setting": "Mus musculus", "value": "Non-Toxic"}, {"measurement": "IC50", "setting": "[1]", "value": "> 50", "unit": "µM"}]}, {"smiles": "CC(=O)O[C@H]1C[C@](C)(OC(C)=O)C[C@@H]2[C@@]1(OC(C)=O)C[C@@]1(C)[C@H](OC(C)=O)[C@H]3[C@@H](OC(=O)c4ccccc4)[C@@H](C)C[C@]3(O)[C@H](OC(C)=O)[C@@]21C", "values": [{"measurement": "Activity", "setting": "Mus musculus", "value": "Non-Toxic"}, {"measurement": "IC50", "setting": "[1]", "value": 37.1, "unit": "µM"}]}, {"smiles": "CC(=O)O[C@@H]1[C@H]2[C@@H](OC(=O)c3ccccc3)[C@@H](C)C[C@]2(O)C(=O)[C@@]2(C)[C@@H]3CC(C)(C)C(=O)[C@@H]3C[C@@]12C", "values": [{"measurement": "Activity", "setting": "Mus musculus", "value": "Non-Toxic"}, {"measurement": "IC50", "setting": "[1]", "value": 38.3, "unit": "µM"}]}, {"smiles": "CC(=O)O[C@@H]1[C@H]2[C@@H](OC(=O)c3ccccc3)[C@@H](C)C[C@]2(O)[C@H](OC(C)=O)[C@@]2(C)[C@@H]3C[C@@](C)(O)CC(=O)[C@]3(OC(C)=O)C[C@@]12C", "values": [{"measurement": "Activity", "setting": "Mus musculus", "value": "Non-Toxic"}, {"measurement": "IC50", "setting": "[1]", "value": "> 50", "unit": "µM"}]}, {"smiles": "CC(=O)O[C@@H]1[C@H]2[C@@H](OC(=O)c3ccccc3)[C@@H](C)C[C@]2(O)[C@H](OC(C)=O)[C@@]2(C)[C@@H]3CC(C)(C)C(=O)[C@]3(O)C[C@@]12C", "values": [{"measurement": "Activity", "setting": "Mus musculus", "value": "Non-Toxic"}, {"measurement": "IC50", "setting": "[1]", "value": 43.2, "unit": "µM"}]}, {"smiles": "CC(=O)O[C@H]1C[C@](C)(O)C[C@@H]2[C@@]1(OC(C)=O)C[C@@]1(C)[C@H](OC(C)=O)[C@H]3[C@@H](OC(=O)c4ccccc4)[C@@H](C)C[C@]3(O)[C@H](OC(C)=O)[C@@]21C", "values": [{"measurement": "Activity", "setting": "Mus musculus", "value": "Non-Toxic"}, {"measurement": "IC50", "setting": "[1]", "value": "> 50", "unit": "µM"}]}, {"smiles": "CC(=O)O[C@@H]1[C@H]2[C@@H](OC(=O)c3ccccc3)[C@@H](C)C[C@]2(O)[C@H](OC(C)=O)[C@@]2(C)[C@@H]3CC(C)=CC(=O)[C@]3(OC(C)=O)C[C@@]12C", "values": [{"measurement": "Activity", "setting": "Mus musculus", "value": "Non-Toxic"}, {"measurement": "IC50", "setting": "[1]", "value": 36.6, "unit": "µM"}]}, {"smiles": "CC(=O)OC[C@@]12C[C@@]3(OC(C)=O)C(=O)C=C(C)C[C@H]3[C@]1(C)[C@@H](OC(C)=O)[C@@]1(O)C[C@H](C)[C@H](OC(=O)c3ccccc3)[C@@H]1[C@H]2OC(C)=O", "values": [{"measurement": "Activity", "setting": "Mus musculus", "value": "Non-Toxic"}, {"measurement": "IC50", "setting": "[1]", "value": "> 50", "unit": "µM"}]}, {"smiles": "CC(=O)O[C@H]1C[C@](C)(O)C[C@@H]2[C@@]1(OC(C)=O)C[C@@]1(C)[C@H](OC(C)=O)[C@H]3[C@@H](OC(=O)c4ccccc4)[C@@H](C)[C@@H](OC(C)=O)[C@]3(O)[C@H](OC(C)=O)[C@@]21C", "values": [{"measurement": "Activity", "setting": "Mus musculus", "value": "Non-Toxic"}, {"measurement": "IC50", "setting": "[1]", "value": "> 50", "unit": "µM"}]}, {"smiles": "CC(=O)O[C@@H]1[C@H]2[C@@H](OC(=O)c3ccccc3)[C@@H](C)C[C@]2(O)[C@H](OC(C)=O)[C@@]2(C)[C@@H]3C[C@](C)(O)CC(=O)[C@]3(OC(C)=O)C[C@@]12C", "values": [{"measurement": "Activity", "setting": "Mus musculus", "value": "Non-Toxic"}, {"measurement": "IC50", "setting": "[1]", "value": "> 50", "unit": "µM"}]}, {"smiles": "CC(C)C[C@@H](C=O)NC(=O)[C@H](CC(C)C)NC(=O)[C@H](CC(C)C)NC(=O)OCc1ccccc1", "note": "[MG-132] (Cbz-Leu-Leu-Leu-aldehyde)", "values": [{"measurement": "IC50", "setting": "[1]", "value": 0.18, "unit": "µM"}]}]}
